Source: ChEMBL document CHEMBL1152644, “Synthesis of isoquinolinone-based tetracycles as poly (ADP-ribose) polymerase-1 (PARP-1) inhibitors” (Bioorg Med Chem, 2009)
pIC50: −log10 of the molar value. Where a name gives a salt, the structure may show the parent alone.

System: HCT-116
Experiment: Induction of etoposide-induced cytotoxicity in human HCT116 cells assessed as potentiation factor, ratio of cytotoxic IC50 for etoposide alone to cytotoxic IC50 etoposide in presence of drug
Format: functional
Conditions: not given
Summary of the method: (§1)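 HCT116 cells in RPMI 1640 with 10% FBS at 37 °C under 5% CO2 were seeded at 3 x 10^4 cells/well and grown overnight. On day 2, medium was replaced with graded temozolomide or etoposide, with or without PARP-1 inhibitor at 0.5 µM. On day 4, CCK-8 was added for 4 h and A450 read. IC50 came from four-parameter logistic fits. Potentiation factor = IC50 (agent alone)/IC50 (agent + inhibitor); mean±S.D. of ≥3 independent experiments.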

| Structure (SMILES) | PF50 |
| --- | --- |
| Cc1ccn2c(n1)nc1c3ccccc3c(=O)[nH]c12 | 1.2 |
| Cc1ccn2c(c1)nc1c3ccccc3c(=O)[nH]c12 | 1.7 |

Target: Poly [ADP-ribose] polymerase 1 (Homo sapiens, UniProt P09874)
Sequence (P09874 whole entry): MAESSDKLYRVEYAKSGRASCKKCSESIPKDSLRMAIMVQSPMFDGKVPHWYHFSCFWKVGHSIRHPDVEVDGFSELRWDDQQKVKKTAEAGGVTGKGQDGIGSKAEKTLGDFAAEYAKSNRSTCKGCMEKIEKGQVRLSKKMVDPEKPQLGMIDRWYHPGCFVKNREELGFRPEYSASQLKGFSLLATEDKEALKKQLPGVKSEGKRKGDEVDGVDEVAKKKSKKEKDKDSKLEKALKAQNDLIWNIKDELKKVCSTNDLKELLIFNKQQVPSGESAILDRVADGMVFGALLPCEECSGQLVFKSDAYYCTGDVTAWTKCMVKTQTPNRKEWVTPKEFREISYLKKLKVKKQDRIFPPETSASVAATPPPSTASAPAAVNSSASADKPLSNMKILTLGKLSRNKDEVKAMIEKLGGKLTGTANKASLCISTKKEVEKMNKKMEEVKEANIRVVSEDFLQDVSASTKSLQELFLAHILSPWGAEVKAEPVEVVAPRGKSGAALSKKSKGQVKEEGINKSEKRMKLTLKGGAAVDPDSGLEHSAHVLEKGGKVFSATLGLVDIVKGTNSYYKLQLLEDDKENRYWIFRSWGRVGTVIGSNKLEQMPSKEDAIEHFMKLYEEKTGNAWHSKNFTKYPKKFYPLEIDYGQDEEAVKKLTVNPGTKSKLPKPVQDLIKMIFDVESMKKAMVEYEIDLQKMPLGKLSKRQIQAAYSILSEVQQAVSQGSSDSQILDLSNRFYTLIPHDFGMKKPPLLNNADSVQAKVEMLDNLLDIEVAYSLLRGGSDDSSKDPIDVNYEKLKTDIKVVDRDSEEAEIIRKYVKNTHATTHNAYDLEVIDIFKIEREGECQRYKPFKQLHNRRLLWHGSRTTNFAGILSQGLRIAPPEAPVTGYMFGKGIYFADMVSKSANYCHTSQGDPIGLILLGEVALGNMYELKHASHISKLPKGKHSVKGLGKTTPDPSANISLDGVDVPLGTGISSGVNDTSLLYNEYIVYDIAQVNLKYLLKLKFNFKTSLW
Experiment: Inhibition of PARP1
Conditions: not given

| Structure (SMILES) | pIC50 |
| --- | --- |
| O=C1NCCc2c(OCCCCN3CCCCC3)cccc21 | 4.97 |
| O=c1[nH]c2c(nc3cnccn32)c2ccccc12 | 5.49 |
| O=c1[nH]c2c(nc3ccc(Cl)cn32)c2ccccc12 | 4.83 |
| Cc1cccn2c1nc1c3ccccc3c(=O)[nH]c12 | 5.48 |
| O=c1[nH]c2c(nc3cc(Cl)ccn32)c2ccccc12 | 5.23 |
| Cc1ccn2c(n1)nc1c3ccccc3c(=O)[nH]c12 | 6.25 |
| O=c1[nH]c2c(nc3ccccn32)c2ccccc12 | 6.07 |
| O=c1[nH]c2c(nc3cc(S(=O)(=O)NCCCN4CCOCC4)ccn32)c2ccccc12 | 7.44 |
| Cc1ccc2nc3c4ccccc4c(=O)[nH]c3n2c1 | 5.37 |
| O=c1[nH]c2c(nc3ccc(Br)cn32)c2ccccc12 | 4.92 |
| Cc1cccc2nc3c4ccccc4c(=O)[nH]c3n12 | < 4.00 |
| O=c1[nH]c2c(nc3ncccn32)c2ccccc12 | 5.24 |
| O=c1[nH]c2c(nc3c4ccccc4ccn32)c2ccccc12 | 5.39 |
| Cc1ccn2c(c1)nc1c3ccccc3c(=O)[nH]c12 | 6.33 |
| Cc1cc(C)n2c(c1)nc1c3ccccc3c(=O)[nH]c12 | < 4.00 |
| COc1cc2nc3c4ccccc4c(=O)[nH]c3n2cn1 | < 4.00 |

System: HCT-116
Experiment: Induction of temozolomide-induced cytotoxicity in human HCT116 cells assessed as potentiation factor, ratio of cytotoxic IC50 for temozolomide alone to cytotoxic IC50 temozolomide in presence of drug
Format: functional
Conditions: not given
Summary of the method: as §1

| Structure (SMILES) | PF50 |
| --- | --- |
| Cc1ccn2c(n1)nc1c3ccccc3c(=O)[nH]c12 | 1.1 |
| Cc1ccn2c(c1)nc1c3ccccc3c(=O)[nH]c12 | 1.7 |

System: DU-145
Experiment: Cytotoxicity against human DU145 cells at 10 uM by MTT assay
Format: functional
Conditions: not given

| Structure (SMILES) | inhibition at 10 µM [%] |
| --- | --- |
| O=c1[nH]c2c(nc3cnccn32)c2ccccc12 | 18.7 |
| O=c1[nH]c2c(nc3ccc(Cl)cn32)c2ccccc12 | 0.2 |
| CC[C@@]1(O)C(=O)OCc2c1cc1n(c2=O)Cc2cc3ccccc3nc2-1 [CAMPTOTHECIN] | 69.4 |
| Cc1cccn2c1nc1c3ccccc3c(=O)[nH]c12 | 9.1 |
| O=c1[nH]c2c(nc3cc(Cl)ccn32)c2ccccc12 | 11.4 |
| COc1cccc2c1C(=O)c1c(O)c3c(c(O)c1C2=O)C[C@@](O)(C(=O)CO)C[C@@H]3O[C@H]1C[C@H](N)[C@H](O)[C@H](C)O1 [DOXORUBICIN HYDROCHLORIDE] | 70.3 |
| Cc1ccn2c(n1)nc1c3ccccc3c(=O)[nH]c12 | 27.7 |
| O=c1[nH]c2c(nc3ccccn32)c2ccccc12 | 7.9 |
| Cc1ccc2nc3c4ccccc4c(=O)[nH]c3n2c1 | 19.2 |
| O=c1[nH]c2c(nc3ccc(Br)cn32)c2ccccc12 | 6.8 |
| Cc1cccc2nc3c4ccccc4c(=O)[nH]c3n12 | 25.6 |
| O=c1[nH]c2c(nc3ncccn32)c2ccccc12 | 14.2 |
| COc1cc([C@@H]2c3cc4c(cc3[C@@H](O[C@@H]3O[C@@H]5CO[C@@H](C)O[C@H]5[C@H](O)[C@H]3O)[C@H]3COC(=O)[C@H]23)OCO4)cc(OC)c1O [ETOPOSIDE] | 72.1 |
| O=c1[nH]c2c(nc3c4ccccc4ccn32)c2ccccc12 | 25.5 |
| Cc1ccn2c(c1)nc1c3ccccc3c(=O)[nH]c12 | 0 |
| Cc1cc(C)n2c(c1)nc1c3ccccc3c(=O)[nH]c12 | 38.5 |
| COc1cc2nc3c4ccccc4c(=O)[nH]c3n2cn1 | 0 |

System: HCT-116
Experiment: Cytotoxicity against human HCT116 cells after 2 days
Conditions: HCT-116, 48 h

| Structure (SMILES) | pIC50 |
| --- | --- |
| Cn1nnc2c(C(N)=O)ncn2c1=O [TEMOZOLOMIDE] | 5.36 |
| COc1cc([C@@H]2c3cc4c(cc3[C@@H](O[C@@H]3O[C@@H]5CO[C@@H](C)O[C@H]5[C@H](O)[C@H]3O)[C@H]3COC(=O)[C@H]23)OCO4)cc(OC)c1O [ETOPOSIDE] | 4.84 |
